Measurements as given in ChEMBL document CHEMBL1144298, “Novel 3-aminochromans as potential pharmacological tools for the serotonin 5-HT(7) receptor” (Bioorg Med Chem Lett, 2005).

Key:
[1] = target: 5-hydroxytryptamine receptor 7 (Rattus norvegicus, UniProt P32305); assay: Binding affinity for rat serotonin 5-HT7 receptor expressed in Sf9 cells using [3H]5-HT radioligand
How it was run: (§1)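 In vitro radioligand binding on cloned receptors. For 5-HT7, cloned rat receptor expressed in Sf9 cells was labeled with [3H]5-HT. For 5-HT1A, cloned receptor expressed in CHO cells was labeled with [3H]8-OH-DPAT.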

[2] = species: Rattus norvegicus; assay: Ratio of binding affinity for serotonin 5-HT1A to serotonin 5-HT7
[3] = Binding affinity for rat serotonin 5-HT1A receptor using [3H]8-OH-DPAT as radioligand expressed in CHO cells; type: cell-based; how it was run: as §1
[4] = target: 5-hydroxytryptamine receptor 7 (Rattus norvegicus) (UniProt P32305); assay: Efficacy at the 5-HT7 receptor by measuring its effect on cAMP production in CHO cells; type: functional, cell-based
Sequence of 5-hydroxytryptamine receptor 7 (Rattus norvegicus) (P32305 whole entry): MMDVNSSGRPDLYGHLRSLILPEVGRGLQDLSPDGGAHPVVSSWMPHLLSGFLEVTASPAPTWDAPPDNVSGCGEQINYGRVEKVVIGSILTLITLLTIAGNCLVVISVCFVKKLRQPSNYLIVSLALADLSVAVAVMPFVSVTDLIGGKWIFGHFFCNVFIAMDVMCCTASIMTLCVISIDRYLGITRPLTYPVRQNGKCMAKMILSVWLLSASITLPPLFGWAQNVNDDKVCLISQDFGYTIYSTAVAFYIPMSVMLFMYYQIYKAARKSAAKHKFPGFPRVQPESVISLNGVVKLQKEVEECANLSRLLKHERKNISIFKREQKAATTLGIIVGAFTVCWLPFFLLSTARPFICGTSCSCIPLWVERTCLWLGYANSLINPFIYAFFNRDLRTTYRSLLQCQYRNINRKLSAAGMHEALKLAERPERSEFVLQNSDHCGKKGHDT

Sequence of 5-hydroxytryptamine receptor 7 (P32305 whole entry): as above

SMILES | Ki [1] | Ratio [2] | Ki [3] | Efficacy [4] | Efficacy ([4]; filed as antagonist)
COc1cccc(OC)c1-c1ccc2c(c1)C[C@H](N(C)C)CO2 | 367 nM |  |  |  | 
CN(C)[C@@H]1COc2ccc(-c3ccccc3)cc2C1 | > 1000 nM |  |  |  | 
COc1cccc(OC)c1-c1cccc2c1OC[C@@H](N(C)C)C2 | 5.29 nM | > 189 | > 1000 nM | 28% | 
CCCN(CCC)[C@H]1COc2c(cccc2-c2c(OC)cccc2OC)C1 |  | 27 | 174 nM |  | 
Cc1cccc(C)c1-c1ccc2c(c1)C[C@H](N(C)C)CO2 | 13.4 nM | 6 | 75.1 nM | 76% | 
O=S(=O)(c1ccc2cc[nH]c2c1)N1CCC[C@@H]1CCN1CCC(Oc2ccc(Cl)cc2)CC1 | 1.99 nM | 282 | 562 nM |  | Antagonist
CN(C)[C@@H]1COc2ccc(-c3c(O)cccc3O)cc2C1 | > 1000 nM |  |  |  | 
COc1c(-c2ccc3c(c2)C[C@H](N(C)C)CO3)ccc2ccccc12 | 75.9 nM | 8 | 594 nM |  | 
